Experimental data published in article PMC6001664 (Chemmedchem, 2018).
In brackets after ≈: the same amount, converted by molar mass. Like-named read-outs stand apart in the source and are kept apart here. Blank lines part the entries; values can stand above or below the compound they belong to.

Experiments:
PHD1 [1] = molecular target: T1, PHD1 (Homo sapiens, UniProt Q96KS0); assay: Biochemical HIF-PH enzyme assay; conditions: for dependence of potency (IC50) on Fe^2+ concentration: Fe^2+ varied in reaction buffer (3 μM and 30 μM, Figure 3); for LipE (lipophilic binding efficiency): LipE=pIC50−logD 7.5; for BEI (binding efficiency index): from pIC50 and molecular weight
Method in brief: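 Human HIF-PH hydroxylates Pro564 of a HIF peptide (aa 556–574). The hydroxylated peptide binds europium-labelled recombinant VBC complex, and inhibition is read as lower fluorescence. Iron dependence was tested at 3 and 30 μM Fe²⁺. LipE = pIC50 − logD7.5; BEI derived from pIC50 and corrected molecular weight.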

[2] = tested on: endogenous HIF in recombinant A549 lung carcinoma cell; assay: HIF-reporter cell assay; assay type: cell-based
plasma EPO [3] = assay: EPO mRNA / plasma EPO in mice; assay type: in vivo; conditions: for plasma EPO concentration: 4 h after p.o. dosing of 100 mg kg^−1, baseline ≈120 pg mL^−1
plasma EPO [4] = assay: Plasma EPO in rats after oral dosing; assay type: in vivo; conditions: 4 h (Figure 7), BAY-908 50 mg kg^−1
[5] = pKa determination by spectrophotometry; assay type: physicochemical; conditions: aqueous solution
[6] = logD 7.5 by HPLC retention time correlation; assay type: physicochemical; conditions: pH 7.5
Method in brief: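 logD at pH 7.5 was estimated by correlating HPLC retention times with those of reference compounds of known logD7.5.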

Aqueous solubility = assay type: physicochemical; conditions: water
major CYP isoforms = assay: CYP profile; assay type: in vitro ADME
[7] = tested on: broad range of targets including 2‐OG‐dependent dioxygenases, metalloenzymes, nuclear hormone receptors and cell surface receptors; assay: Lead profiling selectivity panel
[8] = Pharmacokinetic studies in rats; assay type: in vivo; conditions: rat; for clearance: blood, iv, 2 mg/kg; for bioavailability as Tylose suspension / Relative bioavailability (Tylose suspension): p.o.; for bioavailability as Tylose suspension: 0.5 % Tylose in water; for Relative bioavailability (Tylose suspension): 0.5 % Tylose in water vs solution
PHD1 [9] = molecular target: T1, PHD1; conditions: cited from earlier work
PHD3 = conditions: salt-free compound; cited from earlier work
[10] = cited from earlier work
HIF‐1α in HeLa cells = assay: Induction of HIF-1α in HeLa cell cultures; assay type: cell-based; conditions: human HeLa cell cultures
EPO in HuH cells = assay: EPO induction in hepatoma HuH cells; assay type: cell-based, human
[11] = tested on: hematocrit and reticulocytes; assay: Hematocrit and reticulocytes in mice; assay type: in vivo
[12] = Elimination of iron via urine in rats; assay type: in vivo; conditions: oral administration
[13] = metabolite of molidustat; cited from earlier work
[14] = sodium salt; cited from earlier work
[15] = Homo sapiens, A549, read-out: EC50 HIF-reporter cell assay

T1 sequence (Q96KS0 whole entry, the tested form may be a part): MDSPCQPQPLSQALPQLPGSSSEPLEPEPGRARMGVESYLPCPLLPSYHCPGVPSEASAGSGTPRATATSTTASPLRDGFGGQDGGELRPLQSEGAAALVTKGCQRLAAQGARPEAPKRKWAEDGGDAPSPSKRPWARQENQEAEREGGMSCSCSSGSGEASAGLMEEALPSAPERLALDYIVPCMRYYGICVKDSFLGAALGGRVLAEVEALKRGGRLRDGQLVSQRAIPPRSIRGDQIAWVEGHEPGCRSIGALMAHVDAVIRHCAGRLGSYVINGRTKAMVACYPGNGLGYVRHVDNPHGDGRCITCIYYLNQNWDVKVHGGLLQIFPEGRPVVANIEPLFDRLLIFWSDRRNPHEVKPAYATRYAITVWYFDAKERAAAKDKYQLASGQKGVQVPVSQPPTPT

SMILES: Cc1cccc(-n2[nH]cc(-c3cccnc3)c2=O)n1 [Compound 13]
IC50 (PHD1 [1]): 8900 nM

SMILES: N#Cc1ccc(-c2c[nH]n(-c3ccccn3)c2=O)cn1 [Compound 34]
IC50 (PHD1 [1]): 100 nM

SMILES: CC(=O)N(O)CCCCCNC(=O)CCC(=O)N(O)CCCCCNC(=O)CCC(=O)N(O)CCCCCN [deferoxamine, reference compound]
EC50 [2, 15]: ~25000 nM

SMILES: O=c1c(-c2cnccn2)c[nH]n1-c1ccccn1 [Compound 36]
IC50 (PHD1 [1]): 28000 nM

SMILES: Cc1cn(-c2c[nH]n(-c3ccccn3)c2=O)nn1 [Compound 42]
IC50 (PHD1 [1]): 330 nM

SMILES: O=c1c(-c2cccnc2)c[nH]n1-c1cc(CO)ccn1 [Compound 17]
IC50 (PHD1 [1]): 1500 nM

SMILES: COc1ccc(-c2c[nH]n(-c3ccccn3)c2=O)cn1 [Compound 33]
IC50 (PHD1 [1]): 190 nM

SMILES: O=c1c(-c2cccnc2)c[nH]n1-c1cc(N2CCOCC2)ncn1 [Compound 23]
IC50 (PHD1 [1]): 180 nM

SMILES: Cc1ccnc(-n2[nH]cc(-c3cccnc3)c2=O)c1 [Compound 11]
IC50 (PHD1 [1]): 340 nM

SMILES: O=c1c(-c2cccnc2)c[nH]n1-c1cc(COCc2ccccc2)ccn1 [Compound 18]
IC50 (PHD1 [1]): 2900 nM

SMILES: O=c1c(-c2cccnc2)c[nH]n1-c1cc(N2CCCCC2)ncn1 [Compound 22]
IC50 (PHD1 [1]): 1500 nM

SMILES: Cc1ccc(-c2c[nH]n(-c3ccccn3)c2=O)cn1 [Compound 31]
IC50 (PHD1 [1]): 3200 nM

SMILES: Cc1ccc(-n2[nH]cc(-c3cccnc3)c2=O)nc1 [Compound 12]
IC50 (PHD1 [1]): 1700 nM

SMILES: Oc1c(-n2ccnc2)cnn1-c1cc(N2CCCCC2)ncn1 [Compound 44, 4‐(1H‐Imidazol‐1‐yl)‐1‐[6‐(piperidin‐1‐yl)pyrimidin‐4‐yl]‐1H‐pyrazol‐5‐ol]
IC50 (PHD1 [1]): 500 nM | LipE (lipophilic binding efficiency) (PHD1 [1]): 5.3 | BEI (binding efficiency index) (PHD1 [1]): 20.2 | EC50 [2, 15]: 4900 nM | plasma EPO concentration (plasma EPO [3]): ≈ 3000 pg mL^−1 | plasma EPO concentration in rats (plasma EPO [4]): improved | chromatographic logD [6]: 1 | solubility (Aqueous solubility): 520 µg/mL (≈ 1670 µM) | CYP profile / CYP inhibition (major CYP isoforms): not optimal | clearance [8]: 21.7 mL/min/kg | bioavailability as Tylose suspension [8]: remained unchanged | Relative bioavailability (Tylose suspension) [8]: 97% | early safety profile (Early safety profile): not optimal

SMILES: O=c1c(-n2ccnn2)c[nH]n1-c1ccccn1 [Compound 41]
IC50 (PHD1 [1]): 790 nM | EC50 [2, 15]: > 20000 nM

SMILES: Oc1c(-c2cccnc2)cnn1-c1ccccn1 [Compound 1, 1‐(Pyridin‐2‐yl)‐4‐(pyridin‐3‐yl)‐1H‐pyrazol‐5‐ol]
IC50 (PHD1 [1]): 430 nM | dependence of potency (IC50) on Fe^2+ concentration (PHD1 [1]): only minor changes | LipE (lipophilic binding efficiency) (PHD1 [1]): 5.8 | BEI (binding efficiency index) (PHD1 [1]): 26.7 | EC50 [2, 15]: 4900 nM | concentration at which HIF‐1α was detected (HIF‐1α in HeLa cells): > 0.25 µM | EC50 (EPO in HuH cells; Homo sapiens, read-out: EC50 EPO mRNA induction): 1900 nM | increase in EPO concentration in the supernatant compared with baseline (EPO in HuH cells; human hepatoma HuH cells): threefold | plasma EPO concentration (plasma EPO [3]): ≈ 900 pg mL^−1 | EPO mRNA and plasma EPO levels / EPO induction (plasma EPO [3]; after i.p. and p.o. administration): increased | plasma EPO concentration in rats (plasma EPO [4]): increased | hematocrit and reticulocytes [11]: increase | elimination of iron via urine [12]: did not result in any increased elimination of iron via urine | chromatographic logD [6]: 0.6 | solubility (Aqueous solubility): < 1 µg/mL | CYP profile / CYP inhibition (major CYP isoforms): clean | selectivity profile in lead profiling panel [7]: favorable | clearance [8]: 48.3 mL/min/kg | Relative bioavailability (Tylose suspension) [8]: 26%

SMILES: [Cl][Co][Cl] [cobalt chloride, reference compound]
EC50 ([2]; read-out: EC50 HIF-reporter cell assay, A549 HIFRE2 luciferase reporter): ~50000 nM

SMILES: O=c1c(-c2cccnc2)c[nH]n1-c1ccc(COCc2ccccc2)cn1 [Compound 27]
IC50 (PHD1 [1]): 1100 nM

SMILES: COc1cc(-n2[nH]cc(-c3cccnc3)c2=O)ncn1 [Compound 20]
IC50 (PHD1 [1]): 880 nM

SMILES: Oc1c(-c2cccnc2)ncnc1-c1ccccn1 [Compound 10]
IC50 (PHD1 [1]): > 50000 nM

SMILES: [Na+].[O-]c1c(-n2ccnn2)cnn1-c1cc(N2CCOCC2)ncn1 [Compound 84, Sodium 1‐[6‐(morpholin‐4‐yl)pyrimidin‐4‐yl]‐4‐(1 H ‐1,2,3‐triazol‐1‐yl)‐1H‐pyrazol‐5‐olate]
solubility in water [14]: 28000 µg/mL | water content ([10]; 20–35 °C, normal pressure): < 0.5 % w/w | change of water content ([10]; relative humidity of up to 90 %): < 0.5 % w/w

The next lines start with results.

IC50 (PHD1 [1]): 650 nM | EC50 [2, 15]: 5300 nM
SMILES: CCOC(=O)c1ccc(-n2[nH]cc(-c3cccnc3)c2=O)nc1 [Compound 25]

IC50 (PHD1 [1]): > 50000 nM
SMILES: COc1c(-c2cccnc2)cnn1-c1ccccn1 [Compound 8]

dependence of potency (IC50) on Fe^2+ concentration (PHD1 [1]): independent | LipE (lipophilic binding efficiency) (PHD1 [1]): 6.1 | BEI (binding efficiency index) (PHD1 [1]): 20.1 | EC50 [2, 15]: 8400 nM | pK a [5]: 4.4 | chromatographic logD [6]: 0.27 | solubility (Aqueous solubility): 140 µg/mL (≈ 445 µM) | CYP profile / CYP inhibition (major CYP isoforms): favorable | clearance [8]: 18.3 mL/min/kg | bioavailability as Tylose suspension [8]: remained unchanged | Relative bioavailability (Tylose suspension) [8]: 102%
SMILES: Oc1c(-n2ccnn2)cnn1-c1cc(N2CCOCC2)ncn1 [Compound 45, 1‐[6‐(Morpholin‐4‐yl)pyrimidin‐4‐yl]‐4‐(1H‐1,2,3‐triazol‐1‐yl)‐1H‐pyrazol‐5‐ol]
plasma EPO concentration (plasma EPO [3]): ≈ 4000 pg mL^−1 | plasma EPO concentration in rats (plasma EPO [4]): Very high EPO induction | selectivity profile in lead profiling panel [7]: favorable | change in potency on variation of Fe^2+ concentration (PHD1 [9]; Fe^2+ in the reaction buffer varied by a factor of 30): ≤ 2 fold | IC50 (PHD1 [9]; biochemical assay, PHD1, HCl salt, ref 30 (WO2008067871 A1, example 72)): 490 nM | IC50 (PHD3): 450 nM | water uptake ([10]; 20–35 °C, normal pressure, >20 % relative humidity): up to 6 % w/w

IC50 (PHD1 [1]): 1000 nM
SMILES: N#Cc1cncc(-c2cnn(-c3ccccn3)c2O)c1 [Compound 35]

IC50 (PHD1 [1]): 24000 nM
SMILES: O=c1c(-c2cccnc2)n[nH]n1-c1ccccn1 [Compound 4]

IC50 (PHD1 [1]): 150 nM
SMILES: O=c1c(-n2cnc(C(F)(F)F)c2)c[nH]n1-c1ccccn1 [Compound 38]

IC50 (PHD1 [1]): > 50000 nM
SMILES: Nc1c(-c2cccnc2)cnn1-c1ccccn1 [Compound 6]

IC50 (PHD1 [1]): 1700 nM
SMILES: Cc1cncc(-c2cnn(-c3ccccn3)c2O)c1 [Compound 30]

IC50 (PHD1 [1]): > 50000 nM
SMILES: Cn1cc(-c2cccnc2)c(=O)n1-c1ccccn1 [Compound 9]

IC50 (PHD1 [1]): 3500 nM
SMILES: Cc1nn(-c2ccccn2)c(O)c1-c1cccnc1 [Compound 3]

IC50 (PHD1 [1]): 7500 nM
SMILES: S=c1c(-c2cccnc2)c[nH]n1-c1ccccn1 [Compound 5]

CYP profile / CYP inhibition (major CYP isoforms): no relevant CYP inhibition
SMILES: O=C(O)[C@H]1O[C@@H](n2cc(-n3ccnn3)c(=O)n2-c2cc(N3CCOCC3)ncn2)[C@H](O)[C@@H](O)[C@@H]1O [Compound 85, 1‐(Beta‐D‐glucopyranuronosyl)‐2‐[6‐(morpholin‐4‐yl)pyrimidin‐4‐yl]‐4‐(1H‐1,2,3‐triazol‐1‐yl)‐1,2‐dihydro‐3H‐pyrazol‐3‐one]
excreted via urine [13]: 85 % of dose
